The target in one data set is Prothrombin (Homo sapiens, UniProt P00734). The data set is described as follows: Inhibition of thrombin (unknown origin) using Benz-FVR-AMC as substrate preincubated for 10 mins followed by substrate addition measured for 30 mins by spectrophotometric analysis. The procedure, abridged: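 Thrombin, from a commercial source, in 20 mM Tris-HCl, pH 8, 150 mM NaCl, 2.5 mM CaCl2. Preincubated with inhibitor at various concentrations for 10 min at 37 °C. Benz-FVR-AMC (listed at 10 μM) was then added and the signal monitored for 30 min. Rates were relative to untreated; IC50 is the concentration giving 50% inhibition.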

Data set [1] deals with Klebsiella pneumoniae. The data set is described as follows: Inhibition of Klebsiella pneumoniae KP1008 KPC-2 assessed as meropenem MIC at 4 ug/ml by broth microdilution method. The procedure, abridged:
(§1)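 CLSI broth microdilution (M07-A9, 2012) MIC of the carbapenem against clinical serine carbapenemase-producing strain, tested alone and with the inhibitor held at a fixed 4 μg/mL.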
In general terms: Dilution methods test growth across graded concentrations, often in twofold steps.

Data set [2] concerns Klebsiella pneumoniae. The data set is described as follows: Inhibition of Klebsiella pneumoniae KP1088 SHV-11 assessed as ertapenem MIC at 4 ug/ml by broth microdilution method. A digest of the protocol:
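CLSI broth microdilution (M07-A9, 2012) against the clinical K. pneumoniae isolate. Carbapenem MICs were read alone and with 9f held at a fixed 4 μg/mL.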

Data set [3] in a line: Half life in rat at 100 mg/kg, iv administered as 0.5 hrs infusion by HPLC-MS method. Particulars: in vivo. Type of data set: ADME, organism-based.
The target of data set [4] is Beta-lactamase SHV-5 (Klebsiella pneumoniae) (UniProt P0A3M1). The data set is described as follows: Inhibition of Klebsiella pneumoniae KP1011 SHV5 assessed as cefepime MIC at 4 ug/ml by broth microdilution method. A digest of the protocol: (§2)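 CLSI broth microdilution (M07-A9) against clinical strains expressing serine β-lactamases.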
Data set [5] in a line: AUC in human at 1 g administered as 3 hrs of infusion. Type of data set: ADME, organism-based. The conditions noted are these: in vivo, iv.
The test system of another data set is Enterobacter cloacae. The data set is described as follows: Inhibition of Enterobacter cloacae ECL1003 SHV assessed as cefepime MIC at 4 ug/ml by broth microdilution method. The procedure, abridged:
as §2

Another data set has as its target Plasminogen (Homo sapiens, UniProt P00747). The data set is described as follows: Inhibition of plasmin (unknown origin) using H-D-VLK-pNA as substrate preincubated for 10 mins followed by substrate addition measured for 30 mins by spectrophotometric analysis. The procedure, abridged:
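Commercial plasmin in 100 mM Tris-HCl, pH 7.5, 100 mM NaCl. Exposed 10 min at 37 °C to varied inhibitor concentrations before H-D-VLK-pNA (listed at 200 μM), then absorbance read over 30 min. Rates were vs a no-treatment control; IC50 is the concentration giving 50% inhibition.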

Data set [6] concerns the target T1, Class A carbapenemase (Enterobacter cloacae) (UniProt A7WP95).
T1 sequence (whole entry): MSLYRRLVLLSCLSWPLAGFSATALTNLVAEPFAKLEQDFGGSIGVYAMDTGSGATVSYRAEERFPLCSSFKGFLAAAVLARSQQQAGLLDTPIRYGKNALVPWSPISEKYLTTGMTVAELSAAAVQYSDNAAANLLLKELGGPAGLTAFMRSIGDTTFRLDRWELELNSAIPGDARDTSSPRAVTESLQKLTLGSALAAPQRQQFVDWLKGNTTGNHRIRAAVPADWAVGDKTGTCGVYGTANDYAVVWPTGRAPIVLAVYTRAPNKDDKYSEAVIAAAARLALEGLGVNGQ
The data set is described as follows: Inhibition of Enterobacter cloacae ECL1058 KPC-3 assessed as meropenem MIC at 4 ug/ml by broth microdilution method.

Data set [7] addresses Beta lactamase TEM-1 (Klebsiella pneumoniae) (UniProt Q7B899). The data set is described as follows: Inhibition of Klebsiella pneumoniae KP1083 TEM-1 assessed as imipenem MIC at 4 ug/ml by broth microdilution method.
For data set [8] the target is unchanged. The data set is described as follows: Inhibition of Klebsiella pneumoniae KP1084 TEM-1 assessed as meropenem MIC at 4 ug/ml by broth microdilution method. The procedure, abridged: as §1
The test system of data set [9] is Klebsiella pneumoniae. The data set is described as follows: Inhibition of Klebsiella pneumoniae KP1082 KPC-2 assessed as biapenem MIC at 4 ug/ml by broth microdilution method. A digest of the protocol:
as §1

In data set [10] the target is Urokinase-type plasminogen activator (Homo sapiens, UniProt P00749). The data set is described as follows: Inhibition of urokinase (unknown origin) using NGK-pNA as substrate preincubated for 10 mins followed by substrate addition measured for 30 mins by spectrophotometric analysis. The procedure, abridged: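 Urokinase, from a commercial source, in 50 mM Tris-HCl, pH 8.5, 38 mM NaCl. Mixed with inhibitor at various concentrations for 10 min at 37 °C, then NGK-pNA (listed at 100 μM) added and absorbance monitored for 30 min. Rates were relative to untreated; IC50 is the concentration giving 50% inhibition.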

For data set [11], the target named is Carbapenem-hydrolyzing beta-lactamase KPC (Klebsiella pneumoniae) (UniProt Q9F663). The data set is described as follows: Inhibition of Klebsiella pneumoniae KP1083 KPC-3 assessed as imipenem MIC at 4 ug/ml by broth microdilution method.
Data set [12] in a line: Volume of distribution in rat at 300 mg/kg, iv administered as 0.5 hrs infusion by HPLC-MS method. Type of data set: ADME, organism-based. The conditions noted are these: in vivo.
The test system of data set [13] is Klebsiella pneumoniae. The data set is described as follows: Inhibition of Klebsiella pneumoniae KP1004 SHV-11 assessed as ertapenem MIC at 4 ug/ml by broth microdilution method. A digest of the protocol:
as §1

A further data set deals with Escherichia coli. The data set is described as follows: Inhibition of Escherichia coli EC1011 TEM-26 assessed as cefepime MIC at 4 ug/ml by broth microdilution method. A digest of the protocol:
as §2

The target in data set [14] is Beta-lactamase (Klebsiella pneumoniae) (UniProt Q93LQ9). The data set is described as follows: Inhibition of Klebsiella pneumoniae KP1004 KPC 2 carbapenemase assessed as minimum concentration required to reduce biapenem MIC from […] ug/ml to 1 ug/mL by broth microdilution method.
The test system of the next data set is Homo sapiens. The data set is described as follows: Toxicity in human at 250 to 1500 mg administered as 3 hrs of infusion. The class given is organism-based. Particulars: in vivo, iv. A digest of the protocol: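 Phase 1 study in 36 normal (healthy) volunteers under GCP. Single 3 h infusions were given at 250, 500, 750, 1000, 1250 or 1500 mg, and drug-related adverse events were recorded.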

Data set [15] is described as follows: Volume of distribution in rat at 1000 mg/kg, iv administered as 0.5 hrs infusion by HPLC-MS method. Type of data set: ADME, organism-based. Particulars: in vivo.
The target in data set [16] is T2, Beta-lactamase SHV-1 (Klebsiella pneumoniae) (UniProt P0AD64).
T2 sequence (whole entry): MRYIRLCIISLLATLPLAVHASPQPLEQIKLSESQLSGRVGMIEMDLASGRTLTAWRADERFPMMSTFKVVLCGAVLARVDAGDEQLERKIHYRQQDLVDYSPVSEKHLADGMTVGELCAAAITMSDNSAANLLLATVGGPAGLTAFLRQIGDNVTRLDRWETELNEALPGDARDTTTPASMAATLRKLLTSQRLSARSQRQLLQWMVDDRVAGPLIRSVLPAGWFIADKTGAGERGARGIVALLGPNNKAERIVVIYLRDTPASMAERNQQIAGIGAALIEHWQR
The data set is described as follows: Inhibition of Klebsiella pneumoniae KP1082 SHV-1 assessed as biapenem MIC at 4 ug/ml by broth microdilution method. The procedure, abridged: as §1

Data set [17] concerns the target Beta lactamase TEM-1 (Klebsiella pneumoniae) (UniProt Q7B899). The data set is described as follows: Inhibition of Klebsiella pneumoniae KP1084 TEM-1 assessed as imipenem MIC at 4 ug/ml by broth microdilution method.
Data set [18] addresses Carbapenem-hydrolyzing beta-lactamase KPC (Klebsiella oxytoca) (UniProt Q848S6). The data set is described as follows: Inhibition of Klebsiella oxytoca KX1017 KPC-2 assessed as biapenem MIC at 4 ug/ml by broth microdilution method.

By IC50 is commonly meant the concentration at which inhibition is half-maximal. Higher therefore signals weaker potency in that assay. What is called half-life is the time needed for the level to fall by half in the phase considered. A high value points to slow decline. The term AUC denotes the area under the concentration-time curve, a measure of exposure. High values mean more exposure, low ones less exposure. For orientation: Vd means a proportionality between amount in the body and measured concentration, not a real space.

A value given as a limit tells only on which side of the number the result lay.

Beta lactamase TEM-1 (Klebsiella pneumoniae), sequence (Q7B899 as listed by the source): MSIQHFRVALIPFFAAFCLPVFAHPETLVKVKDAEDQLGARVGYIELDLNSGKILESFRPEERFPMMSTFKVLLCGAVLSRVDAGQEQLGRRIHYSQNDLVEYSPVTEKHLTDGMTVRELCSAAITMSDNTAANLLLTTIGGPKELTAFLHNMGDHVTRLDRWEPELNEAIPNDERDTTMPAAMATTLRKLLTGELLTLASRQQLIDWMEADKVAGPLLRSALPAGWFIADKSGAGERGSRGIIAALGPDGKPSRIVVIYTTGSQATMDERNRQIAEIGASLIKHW
Beta-lactamase (Klebsiella pneumoniae), sequence (Q93LQ9 as listed by the source): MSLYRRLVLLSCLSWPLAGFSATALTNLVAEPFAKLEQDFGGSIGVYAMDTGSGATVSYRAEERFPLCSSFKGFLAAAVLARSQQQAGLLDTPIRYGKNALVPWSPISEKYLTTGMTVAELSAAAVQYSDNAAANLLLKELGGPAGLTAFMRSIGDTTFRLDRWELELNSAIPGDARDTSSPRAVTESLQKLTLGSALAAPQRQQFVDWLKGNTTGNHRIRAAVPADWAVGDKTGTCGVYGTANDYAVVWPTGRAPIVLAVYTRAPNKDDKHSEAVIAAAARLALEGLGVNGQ
Carbapenem-hydrolyzing beta-lactamase KPC (Klebsiella oxytoca), sequence (Q848S6 whole entry): as the sequence (Q93LQ9 as listed by the source) above
Carbapenem-hydrolyzing beta-lactamase KPC (Klebsiella pneumoniae), sequence (Q9F663 whole entry, the tested form may be a part): as the sequence (Q93LQ9 as listed by the source) above
Beta-lactamase SHV-5 (Klebsiella pneumoniae), sequence (P0A3M1 whole entry, the tested form may be a part): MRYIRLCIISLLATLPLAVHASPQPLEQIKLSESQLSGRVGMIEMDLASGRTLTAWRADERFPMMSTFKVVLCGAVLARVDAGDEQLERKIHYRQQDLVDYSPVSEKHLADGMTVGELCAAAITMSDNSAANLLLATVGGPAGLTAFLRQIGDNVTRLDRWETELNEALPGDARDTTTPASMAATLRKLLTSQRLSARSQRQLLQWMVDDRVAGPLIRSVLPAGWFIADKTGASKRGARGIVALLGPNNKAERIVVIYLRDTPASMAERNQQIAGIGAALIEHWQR
Plasminogen, sequence (P00747 97-580 limits assumed): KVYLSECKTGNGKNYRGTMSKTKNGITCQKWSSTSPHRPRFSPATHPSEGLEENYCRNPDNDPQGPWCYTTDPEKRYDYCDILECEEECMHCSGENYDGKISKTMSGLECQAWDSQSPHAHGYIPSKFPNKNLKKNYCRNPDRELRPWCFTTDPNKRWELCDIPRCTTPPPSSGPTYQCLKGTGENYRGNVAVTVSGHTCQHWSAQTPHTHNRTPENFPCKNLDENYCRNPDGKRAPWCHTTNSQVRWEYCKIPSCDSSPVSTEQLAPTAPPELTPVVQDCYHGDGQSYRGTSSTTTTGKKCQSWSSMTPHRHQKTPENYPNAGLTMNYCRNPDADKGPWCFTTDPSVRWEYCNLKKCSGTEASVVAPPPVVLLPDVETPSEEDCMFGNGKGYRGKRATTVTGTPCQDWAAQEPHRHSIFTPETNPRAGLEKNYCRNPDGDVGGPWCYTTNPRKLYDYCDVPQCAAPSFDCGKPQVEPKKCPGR
Plasminogen, sequence (P00747 581-810 limits assumed): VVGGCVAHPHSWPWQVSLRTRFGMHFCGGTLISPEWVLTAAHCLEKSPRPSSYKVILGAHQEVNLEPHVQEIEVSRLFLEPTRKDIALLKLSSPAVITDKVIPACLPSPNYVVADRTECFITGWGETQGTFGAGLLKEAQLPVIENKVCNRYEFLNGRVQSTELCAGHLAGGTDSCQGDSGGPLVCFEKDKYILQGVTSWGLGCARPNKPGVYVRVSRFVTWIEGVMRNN

As to `O=C(O)C[C@@H]1CC[C@H](NC(=O)Cc2cccs2)B(O)O1` [VABORBACTAM], the 50% inhibitory concentration (IC50) (at Prothrombin; against Plasminogen; in data set [10]) was greater than 1000 µM in each case. Also, the MIC in the data set with Klebsiella pneumoniae [1] was no more than 0.06 µg/mL; with Klebsiella pneumoniae [2], no more than 0.06 µg/mL; in data set [4] it was 0.25 µg/mL; in the data set with Enterobacter cloacae, 8 µg/mL; in data set [6], less than 0.06 µg/mL; in [7], 0.13 µg/mL. For the same compound, the MIC in data set [8] is 0.5 µg/mL; in the data set on Klebsiella pneumoniae [9], no more than 0.06 µg/mL; in data set [11], 0.13 µg/mL; with Klebsiella pneumoniae [13], no more than 0.06 µg/mL; in the data set on Escherichia coli, 2 µg/mL; in [16] it was less than 0.06 µg/mL. Moreover, the MIC was 0.25 µg/mL in [17] and less than 0.06 µg/mL in [18]. The compound further had a half-life in data set [3] of 25.2 min. The compound also yielded an AUC at 3 h in data set [5] of 100000 ng·h/mL. Besides, the Vd in data set [12] was determined as 0.48 L/kg; in [15] it was 0.55 L/kg. For the same compound, the MEC in data set [14] was 0.02 µg/mL. In addition, the Activity result in the data set on Homo sapiens is listed as “Non-toxic”.

(Values after ChEMBL document CHEMBL3576866, “Discovery of a Cyclic Boronic Acid β-Lactamase Inhibitor (RPX7009) with Utility vs Class A Serine Carbapenemases” (J Med Chem, 2015).)
